Bioassay records (PubChem)
Shown are actives, neighbours in structure and some others; about 0.79% of the full set was active somewhere.
hIAP activ = human IAP activators, primary screen, biochemical, luminescence, uHTS. Intestinal-type alkaline phosphatase (Homo sapiens), P09923. purified human IAP, CDP-Star luminescence, 30 min; stronger effect = higher value; 1 = vehicle-only enzyme, 0 = enzyme-free background. activation factor at 10 µM. hit rate 0.16% among 330,000;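 active means activation factor of the enzyme at least 2-fold when tested at 20 µM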
Target sequence (P09923 whole entry, looked up): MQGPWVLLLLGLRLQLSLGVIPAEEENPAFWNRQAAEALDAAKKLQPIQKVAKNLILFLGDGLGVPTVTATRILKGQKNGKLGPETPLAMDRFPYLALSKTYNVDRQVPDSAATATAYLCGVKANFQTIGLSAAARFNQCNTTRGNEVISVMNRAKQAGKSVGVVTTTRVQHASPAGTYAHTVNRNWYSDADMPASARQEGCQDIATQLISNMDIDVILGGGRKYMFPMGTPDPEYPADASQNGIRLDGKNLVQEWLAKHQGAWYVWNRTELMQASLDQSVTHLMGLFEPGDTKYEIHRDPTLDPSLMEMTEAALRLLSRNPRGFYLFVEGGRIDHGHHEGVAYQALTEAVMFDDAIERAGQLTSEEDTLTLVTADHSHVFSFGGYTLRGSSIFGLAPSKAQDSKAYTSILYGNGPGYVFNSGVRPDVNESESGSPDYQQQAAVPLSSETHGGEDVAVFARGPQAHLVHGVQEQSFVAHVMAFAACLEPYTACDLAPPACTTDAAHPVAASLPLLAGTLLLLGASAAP
mIAP activ = activators of mouse IAP, primary screen, biochemical, luminescence, uHTS | intestinal alkaline phosphatase [Mus musculus] | muIAP, CDP-Star luminescence, 30 min; stronger effect = higher value; 1 = vehicle-only enzyme signal, 0 = enzyme-free wells | activation factor at 10 µM | hit rate 0.24% among 330,000;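 active means activation factor of at least 2 at 20 µM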
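Assay system: mouse IAP enzyme / Compound: DMSO-dissolved test compounds / Timing: 30 min, room temperature / Measured by: luminescence from enzymatic CDP-Star hydrolysis / Control set: DMSO-only wells, enzyme-free buffer wells as negative control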
mIAP block = inhibitors of mouse IAP, primary screen, biochemical, luminescence, uHTS. intestinal alkaline phosphatase [Mus musculus]. purified mouse IAP, CDP-Star luminescence, 30 min. inhibition, % at 10 µM. hit rate 0.2% among 330,000. AID 2806, 2010;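 active means inhibition of at least 40% at 10 µM in the primary screen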
bIAP inhibitor = bovine intestinal alkaline phosphatase inhibitors, primary screen, selectivity assay for TNAP inhibitor project, biochemical, bovine IAP, CDP-star luminescence; alkaline phosphatase, intestinal [Bos taurus]; purified bovine IAP, 30 min; inhibition, % at 20 µM; 190,000 tested, under 10 active; AID 1019, 2008;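 active means over 50% inhibition of intestinal alkaline phosphatase at 20 µM in the single-dose screen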
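System: Purified bovine intestinal alkaline phosphatase (IAP) enzyme | Input: IAP diluted 1/65,000,000 in the well | Also added: CDP-star chemiluminescent phosphatase substrate, 30 µM final | Dosing: 20 µM single dose | Times: Enzyme reaction for 30 min at room temperature | Detection: Luminescence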
bIAP act = bovine intestinal alkaline phosphatase activators, primary screen, biochemical, bovine IAP, CDP-star luminescence; alkaline phosphatase, intestinal [Bos taurus]; purified bovine IAP, 30 min; stronger effect = higher value; fold of DMSO-control signal, blank-subtracted; activation factor at 20 µM; hit rate 0.17% among 200,000; AID 1016, 2008;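 active means activation factor of 2 or more at 20 µM, a signal rise over negative controls twice the positive control's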
hIAP inh = human IAP inhibitors, primary screen, biochemical, luminescence, uHTS; hit rate 0.12% among 330,000; inhibition, % at 10 µM; AID 2544, 2010; purified IAP, CDP-Star luminescence, 30 min;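 active means inhibition reaching a set limit with compound at 10 µM in the primary screen, cut at about 35% in these data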
hIAP act conf = human IAP activators, confirmation, biochemical, luminescence, single concentration, uHTS hits; shares compounds with hIAP activ; purified IAP, CDP-Star luminescence, 30 min; stronger effect = lower value; activation (%Activity, negative = activation), % at 8.3 µM; hit rate 10% among 880; AID 434926, 2010;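 active means at least twofold enzyme activation in any of six single-dose repeats, which the averaged readout prints as negative percent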
Hits are given with their value; – = inactive; · = not tested or not shown.

SMILES	hIAP activ	mIAP activ	mIAP block	bIAP inhibitor	bIAP act	hIAP inh	hIAP act conf
O=C(NCc1ccco1)c1nc2c(nnn2Cc2cccc(Cl)c2)c(=O)[nH]1	–	–	–	–	–	–	·
Cc1ccc(Cl)c(OCC(=O)Nc2ccc3c(c2)OCCO3)c1	–	–	–	–	–	–	·
COc1cccc(N2CC(O)=C(c3nc4ccccc4c(=O)[nH]3)C2=N)c1	2.1	–	–	–	–	–	–
COc1ccc(N/N=C(/C(C)=O)N2CCCc3ccccc32)cc1	–	–	–	·	·	–	·
Cn1c(CNC(=O)CCNC(=O)c2cccc(Br)c2)cc(=O)n(C)c1=O	–	–	–	·	·	37	–
COc1ccccc1CN1CC(C(=O)NCCCc2ccc(F)cc2)CCC1=O (stereo unspecified)	–	–	–	·	·	–	·
O=C(NCCCCNC(=O)c1ccccc1F)c1ccccc1F	–	–	–	·	·	37	–
COc1ccc(OCC(=O)NNC(=O)c2nn(C)c(=O)c3ccccc23)cc1	–	–	–	–	–	–	·
OC1(c2cccs2)CN(c2ccc(Br)cc2)C2=[N+]1CCCS2 (stereo unspecified)	2.8	–	–	·	·	–	–
CC(C)COc1ccc(C(=O)Nc2ncn[nH]2)cc1	–	–	–	·	·	–	·
Cn1c(CCN2CCCCC2)nc2cc(NC(=O)NC3CCCCC3)ccc21	–	–	–	–	–	–	·
Cc1cccc(NC(=O)C2CCCN2S(=O)(=O)c2ccc(Cl)cc2)n1 (stereo unspecified)	–	–	–	·	·	–	·
CCC(NC(=S)NC1CCCCC1)c1ccc(C(C)C)cc1 (stereo unspecified)	4.11	5.67	–	·	·	–	-24.1
CCOc1ccc(-c2n[nH]c(=S)o2)cc1	–	–	44	–	–	–	·
COc1ccccc1C(=O)COC(=O)CCNS(=O)(=O)c1ccc(C)c(C)c1	–	–	–	·	·	–	·
O=C(NNc1nc(=O)c2cccnc2s1)c1ccccc1O	2.86	–	–	–	–	–	–
CC(NC(=S)NC1CCCCC1)c1ccccc1 (stereo unspecified)	–	–	–	·	·	–	·
c1ccc(-n2ncc3c2ncn2nc(-c4ccco4)nc32)cc1	–	–	–	–	–	52	–
CC1CN(c2ccc(NS(=O)(=O)c3ccccc3)cc2C(=O)O)CC(C)O1 (stereo unspecified)	–	–	–	·	·	–	·
O=C(CN1C(=O)c2ccccc2S1(=O)=O)NCc1cccs1	–	–	–	·	·	45.1	–
CN(C)c1ccc(N=Nc2ccccc2C(=O)OCC(=O)NCC2CCCCC2)cc1	–	–	–	–	–	–	·
O=C(Cc1ccc(Br)cc1)Nc1nc2ccccc2[nH]1	–	–	–	·	·	–	·
O=C(Nc1ccnn1C1CCN(Cc2ccccc2)CC1)C1CCCC1	–	–	–	·	·	–	·
Cc1cc(NS(=O)(=O)c2ccc(Nc3nc(-c4ccc(C)c(C)c4)cs3)cc2)no1	–	–	–	·	–	–	·
CCC(=O)Nc1cccc(C2=NN(c3ccccc3)C(c3ccc(OC)cc3)C2)c1 (stereo unspecified)	–	2.7	–	·	·	–	·
SMILES	hIAP activ	mIAP activ	mIAP block	bIAP inhibitor	bIAP act	hIAP inh	hIAP act conf
COc1cccc(NC(=O)CN(C)S(=O)(=O)c2ccc3c(c2)CCC(=O)N3)c1	–	–	–	·	·	–	·
CC1(NC(=O)Cc2csc(-c3cccc(Cl)c3)n2)CCS(=O)(=O)C1 (stereo unspecified)	–	–	–	·	·	–	·
CC(=O)NC(=S)Nc1ccccc1C(=O)Nc1ccccc1	2.5	–	–	–	–	–	–
Cc1ccc(C2(O)C(=O)c3ccccc3C2=O)c(O)c1C	–	–	–	·	·	–	·
CCc1cccc(CC)c1NC(=O)CN1CCN(S(=O)(=O)c2ccccc2)CC1	–	–	–	·	·	–	·
COC(=O)c1ccc(NC(=S)NCCc2ccccc2C)cc1	–	2	–	–	–	–	·
CN(C)c1nc(-c2cn(CCC#N)c3ccccc23)cs1	–	–	–	·	·	–	·
CC(Cc1ccc(Cl)cc1)N1CCC(n2nccc2NC(=O)C2CCCC2)CC1 (stereo unspecified)	2.3	–	–	·	·	–	–
Cc1csc(N)n1	–	–	–	–	–	–	·
O=C(CN1CCN(C(=O)N2CCCCC2)CC1)Nc1ccc(F)cc1	2.3	–	–	–	–	–	-97
COc1ccc(/C=N/NC(=O)c2cnccn2)cc1O	–	–	–	–	–	–	·
S=C(Nc1ccc(Nc2ccccc2)cc1)NC1CCCCCC1	–	–	–	–	–	–	·
O=C(COc1ccccc1Cl)N1CCN(c2ccc([N+](=O)[O-])c(N3CCCCC3)c2)CC1	2.1	–	–	–	–	–	-61
NC1=NCC(O)=C1c1nc2ccccc2[nH]1	2	–	–	–	–	–	–
CCn1c2ccccc2c2cc(NC(=O)c3coc(=O)c(Br)c3)ccc21	–	–	–	·	·	42	–
CC(=O)c1n[nH]nc1Nc1nc(C)cc(C)n1	2.2	–	–	–	–	–	–
COc1ccc(C(=O)NC(=S)NNC(=O)c2ccc(NC(C)=O)cc2)cc1Br	2.1	–	–	–	–	–	–
CCc1ccc2nc(Nc3nc(COC)cc(=O)[nH]3)nc(C)c2c1	2.1	–	–	–	–	–	–
CCOc1ccc(CN2CCC(n3nccc3NC(=O)CCCc3ccccc3)CC2)cc1	3.17	2.21	–	·	·	–	–
CC(C)(C)C#CCn1c(/C=[N+](\[O-])C2CCCCC2)nc2ccccc21	–	–	–	·	·	–	·
COc1ccc(-c2[nH]ncc2C2N=C(N)Nc3nc4ccccc4n32)cc1 (stereo unspecified)	–	–	–	–	2.2	–	·
CCN(CC(=O)Nc1ccccc1SC)Cc1nc2ccccc2c(=O)[nH]1	–	–	–	·	·	–	·
Cc1ccc(-n2c(Cc3ccccc3)nnc2SCC(=O)NNC(=O)Cc2ccccc2)cc1	2	–	–	–	–	–	–
